Test [1] addresses T1, Peptidyl-prolyl cis-trans isomerase FKBP4 (Homo sapiens) (UniProt Q02790).
T1 sequence (whole entry): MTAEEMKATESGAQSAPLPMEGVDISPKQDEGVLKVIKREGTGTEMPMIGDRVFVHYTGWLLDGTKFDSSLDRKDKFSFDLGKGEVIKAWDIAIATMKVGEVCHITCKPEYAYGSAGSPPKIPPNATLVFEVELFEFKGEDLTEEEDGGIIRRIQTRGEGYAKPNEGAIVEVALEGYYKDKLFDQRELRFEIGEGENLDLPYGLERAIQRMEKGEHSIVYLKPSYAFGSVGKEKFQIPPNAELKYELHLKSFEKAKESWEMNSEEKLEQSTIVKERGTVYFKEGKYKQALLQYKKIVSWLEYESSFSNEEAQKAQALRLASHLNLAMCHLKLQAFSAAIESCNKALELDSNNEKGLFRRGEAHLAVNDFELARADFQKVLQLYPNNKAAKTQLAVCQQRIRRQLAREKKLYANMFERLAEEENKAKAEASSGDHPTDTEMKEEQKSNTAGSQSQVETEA
The experiment in a line: Increase in neurite outgrowth in chick embryo dorsal root ganglion at 1 pM in presence of NGF. The class given is functional, tissue-based. Particulars: Gallus gallus, target entry is the homologue from another species. Summed up:
(§1)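 DRGs from 8-day chick embryos, on rat tail collagen-coated flasks, 5-6 per flask; after 1 h attachment at 37 °C, 5% CO2, treated with compound plus 0.15 ng/mL NGF in DMEM for 48 h. DMSO stock 1 mM, final DMSO below 10^-7 M. Phase-contrast scoring of neurite number and length, averaged over 15-18 ganglia; NGF-only controls; one-way ANOVA with Student-Newman-Keuls.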

In test [2] the target is T1, Peptidyl-prolyl cis-trans isomerase FKBP4 (Homo sapiens). Nature of the test: Increase in neurite outgrowth in chick embryo dorsal root ganglion at 100 pM in presence of NGF. The class given is functional, tissue-based. Particulars: Gallus gallus, target entry is the homologue from another species. The method, boiled down: as §1
For test [3] the target is unchanged. The experiment in a line: Increase in neurite outgrowth in chick embryo dorsal root ganglion in absence of NGF. The class given is functional, tissue-based. Particulars: Gallus gallus, target entry is the homologue from another species.
Test [4] shares this target. The experiment in a line: Decrease in neurite outgrowth in chick embryo dorsal root ganglion at 1 nM in presence of NGF. The class given is functional, tissue-based. The settings on record: Gallus gallus, target entry is the homologue from another species. Summed up: as §1
For test [5], the system named is Mus musculus. Nature of the test: Neuroprotective activity against 6-OHDA-induced Kunming mouse peripheral sympathetic nerve injury measured as norepinephrine content in submandibular gland at 10 mg/kg, sc. The class given is functional. The settings on record: route subcutaneous. The method, boiled down:
(§2)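 Adult female Kunming mice, 22 g, lesioned with 6-OHDA 8 mg/kg i.p.; compound given s.c. 4 h before lesion and daily for 4 further days; vehicle controls. Killed 2 weeks after last dose; both submandibular glands weighed and homogenized with 3,4-dihydroxybenzylamine internal standard, centrifuged 30 min; norepinephrine in supernatant by HPLC-ECD, µg/g wet weight; mean ± SEM.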

For test [6], the target named is T1, Peptidyl-prolyl cis-trans isomerase FKBP4 (Homo sapiens). The experiment in a line: Increase in neurite outgrowth in chick embryo dorsal root ganglion in presence of NGF. The settings on record: Gallus gallus, target entry is the homologue from another species. The class given is functional, tissue-based. The method, boiled down:
as §1

The subject of test [7] is Mus musculus. The experiment in a line: Neuroprotective activity against 6-OHDA-induced Kunming mouse peripheral sympathetic nerve injury measured as norepinephrine content in submandibular gland at 2 mg/kg, sc. The class given is functional. The settings on record: route subcutaneous. Summed up: as §2

Active and inactive are the calls of the source. The calls are words filed in the database; no cut-off is given here.

For `C=CCCCCCCCCOC(=O)[C@@H]1CSC(C)(C)N1C(=O)C(=O)C(C)(C)C`, the outcome in test [1] and in test [2] was Active.
Regarding `CCCCCCC(=O)C(=O)N1[C@H](C(=O)OCCc2ccccc2Cl)CSC1(C)C`, the result in test [1] and in test [2] was Active.
Consider `CC(C)(C)C(=O)C(=O)N1[C@H](C(=O)OCCCc2cccnc2)CSC1(C)C`, for which the outcome in test [3] was inactive. Moreover, the result in test [1], in test [4] and in test [2] was Active. Besides, the Activity with Mus musculus [5] is 2.31 µg/g; in test [6], “Dose-dependent effect”.
Compound `C=CC[C@@H]1/C=C(\C)C[C@H](C)C[C@H](OC)[C@H]2O[C@@](O)(C(=O)C(=O)N3CCCC[C@H]3C(=O)O[C@H](/C(C)=C/[C@@H]3CC[C@@H](O)[C@H](OC)C3)[C@H](C)[C@@H](O)CC1=O)[C@H](C)C[C@@H]2OC` [TACROLIMUS ANHYDROUS] registered an Activity in the test on Mus musculus [7] of 2.33 µg/g.
As for `CCC(C)(C)C(=O)C(=O)N1[C@H](C(=O)OC/C=C/c2ccccc2)CSC1(C)C`, the outcome in test [1] and in test [2] was Active.
Consider `CC(C)(C)C(=O)C(=O)N1[C@H](C(=O)OCCCc2ccccc2)CSC1(C)C`, for which the result in test [1] and in test [2] was Active.
As to `CCCCCCC(=O)C(=O)N1[C@H](C(=O)OCCCc2ccccc2)CSC1(C)C`, the result in test [1] and in test [2] was Active.

For the origin of these results see ChEMBL document CHEMBL1138917, “FK506-binding protein ligands: structure-based design, synthesis, and neurotrophic/neuroprotective properties of substituted 5,5-dimethyl-2-(4-thiazolidine)carboxylates” (2006).
